# Screening results deposited in PubChem BioAssay by several laboratories.
# SR-BI HDL uptake: inhibitors of mouse SR-BI mediated HDL lipid uptake | Q61009 | ldlA[mSR-BI] CHO cells, DiI-HDL uptake fluorescence, 3 h | inhibition, % at 12.5 µM | hit rate 0.96% among 320,000 | AID 488896;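 active = mean replicate inhibition of at least 70% and a set share of replicates each scoring 70 or more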;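 note: 0% = median of neutral control wells and 100% = median of positive control wells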
# Target sequence (Q61009 whole entry, looked up): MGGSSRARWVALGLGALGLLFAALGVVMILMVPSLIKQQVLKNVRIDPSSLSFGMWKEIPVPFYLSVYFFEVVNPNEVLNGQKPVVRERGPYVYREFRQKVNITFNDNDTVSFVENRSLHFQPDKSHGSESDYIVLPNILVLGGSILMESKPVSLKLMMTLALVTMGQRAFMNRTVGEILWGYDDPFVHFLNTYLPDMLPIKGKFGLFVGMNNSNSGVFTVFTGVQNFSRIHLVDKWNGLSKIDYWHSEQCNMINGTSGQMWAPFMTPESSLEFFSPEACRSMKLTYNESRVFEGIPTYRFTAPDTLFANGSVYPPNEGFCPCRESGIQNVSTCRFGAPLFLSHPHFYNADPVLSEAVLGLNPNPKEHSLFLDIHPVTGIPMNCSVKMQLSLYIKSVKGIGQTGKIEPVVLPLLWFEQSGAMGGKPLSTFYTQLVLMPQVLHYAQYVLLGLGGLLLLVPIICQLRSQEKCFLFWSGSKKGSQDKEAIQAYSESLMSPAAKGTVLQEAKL
# SR-BI DiI-HDL act: SR-BI HDL lipid transfer activation; CHO ldlA[mSR-BI] cells, DiI-HDL uptake fluorescence, 3 h; 100 = double the neutral-control signal; activation, % at 12.5 µM; hit rate 0.096% among 320,000; AID 504775;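 active = mean replicate activation of at least 60% and every replicate at or above 60%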;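 note: 0% = median plate neutral-control signal and 100% = twice that signal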
#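 Test system: SR-BI-overexpressing, LDLR-lacking CHO cells; Medium: Ham's F12 with 0.5% BSA, HEPES 25 mM, pH 7.4; Schedule: 3 h, 37 °C; Technique: bottom-read fluorescence, 550/595 nm.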
# H9c2 TAG inh: triacylglycerol accumulation inhibition; hit rate 0.66% among 230,000; H9c2 cells, Nile Red lipid (TAG) fluorescence; cells loaded with 200 µM oleic acid; inhibition, % at 12.5 µM;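 active = pattern-corrected inhibition of lipid staining of at least 50% with the nuclear-stain viability signal not falling by more than 50%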;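 note: 0% = DMSO wells and 100% = triacsin C control wells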
# Vif inh: inhibitors of HIV Vif. HEK293T cells, Vif self-association by quenched fluorescence, imaging, 24 h. inhibition, % at 7.49 µM. hit rate 0.35% among 340,000. AID 602346; in the data active = inhibition above about 50%, passing the limit was not always enough
# Bfl-1 A1 inh: inhibitors of the anti-apoptotic protein A1, read as caspase activation | MEF A1-2A-BIM cells, Caspase-Glo 3/7 luminescence, 3 h; percent of clofoctol response, vehicle zero | caspase activation, % (test concentration not listed) | hit rate 0.066% among 330,000;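 active = over half of replicate activation scores above 10%, or exactly half above 10 with the replicate mean above 10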
# Starred values were filed as active, the others as inactive; . = no result shown. Hits are enriched below; roughly 1.6% of the tested compounds scored in any of these assays.
SMILES,SR-BI HDL uptake,SR-BI DiI-HDL act,H9c2 TAG inh,Vif inh,Bfl-1 A1 inh
C=CCNc1nc(-c2cccc(OC)c2O)nc2ccccc12,75.9*,-75.9,.,-24.6,0.3
COc1cccc(/C=N/Nc2nc3ccccc3[nH]2)c1O,.,.,59.1*,-1.8,-4.0
CC(C)OC(=O)Nc1ccc2c(c1)N(C(=O)CCN1CCOCC1)c1ccccc1CC2,-62.7,62.7*,13.3,7.9,0.1
CC(NC(=O)c1cccs1)c1n[nH]c(=S)n1C (configuration not stated),5.5,-5.5,.,4.3,-1.5
NC(=O)Cn1ccc(O)c(Cc2ccc(Cl)cc2Cl)c1=O,-5.8,5.8,.,-5.5,0.4
COc1cccc(OC)c1C(=O)Nn1c(C2CCC2)nc2ccccc2c1=O,-39.3,39.3,.,31.9,-0.4
CCN(CC(=O)Nc1cc(Cl)cc(Cl)c1)CC(=O)NC1CCS(=O)(=O)C1 (configuration not stated),-4.4,4.4,12.0,53.7*,0.4
CCOC(=O)c1c(NC(=S)Nc2cccc(C)c2)sc2c1CC(C)(C)SC2,86.9*,-86.9,.,5.6,0.1
CN(CC1COc2ccccc2O1)C(=O)c1ccc(Cl)c(S(=O)(=O)N2CCCCCC2)c1 (configuration not stated),-5.6,5.6,11.0,-3.7,-0.2
COc1cc2c(cc1[N+](=O)[O-])-c1ccc([N+](=O)[O-])cc1C2,.,.,8.4,1.8,.
O=C(c1ccccc1)c1c(-c2ccccc2)[nH]n(-c2ccccc2)c(=O)c1=O,-19.5,19.5,-4.4,-7.6,0.2
COCCN=c1scc(-c2ccccc2)n1/N=C/c1c[nH]c2ccccc12,82.8*,-82.8,.,1.6,0.1
CCn1c(=O)c2cc(C(=O)NCCC(C)C)sc2c2ccccc21,61.3,-61.3,.,-0.1,-0.1
COc1cc2c(cc1OC)/C(=C/C(=O)c1cccc([N+](=O)[O-])c1)NCC2,69.1,-69.1,.,-2.3,-0.5
COc1cc(CN2CCN(C(=O)c3ccc(-c4ccccc4)cc3)CC2)cc(OC)c1OC,83.7*,-83.7,6.8,-0.7,0.0
O=C(Cn1c(NCCO)nc2ccccc21)c1ccco1,-61.4,61.4*,.,2.0,-0.3
C=CC#CC1(O)CC(C)N(C)CC1C (configuration not stated),-9.7,9.7,-4.5,2.9,-1.0
CC(=O)c1c(C)[nH]c(C(=O)OCC(=O)Nc2cccc(S(=O)(=O)N3CCCC3)c2)c1C,45.3,-45.3,.,-10.1,2.2
CCC(CC)C(=O)NCCc1ccc(S(N)(=O)=O)cc1,-3.5,3.5,.,68.0*,0.4
C/C(=N\NC(=O)c1c(Br)c(C)nn1C)c1ccc(NC(=O)C(C)Oc2ccc(Cl)cc2C)cc1 (configuration not stated),76.2*,-76.2,-70.1,.,-0.9
CC(C)n1c(N2CCN(C(=O)NCc3ccccc3)CC2)nc2ccccc21,34.9,-34.9,-7.3,-5.9,0.2
COC(=O)CC1C(=O)NCCN1C(=O)CSc1nnnn1-c1ccc(Cl)cc1 (configuration not stated),-11.3,11.3,5.2,.,0.0
O=C(N/N=C/c1ccc[nH]1)c1ccccc1OCc1ccc(F)cc1,.,.,4.7,1.1,1.0
Cc1cc(N2CCN(S(=O)(=O)c3ccc(Cl)c(Cl)c3)CC2)c2ccccc2n1,19.7,-19.7,-4.5,85.8*,0.9
COc1ccc(Nc2ncnc3sc(-c4ccccc4)cc23)cc1OC,93.1*,-93.1,.,12.9,1.2
COc1cccc(C(=O)N2CCC(C(=O)NCc3ccco3)CC2)c1,-10.6,10.6,.,14.0,-0.3
NC(=O)c1c(NC(=O)C2COc3ccccc3O2)sc2c1CCN(Cc1ccccc1)C2 (configuration not stated),48.0,-48.0,26.9,109.7*,0.4
Cc1ccc(C(=O)CN(CCC(=O)O)C(=O)c2ccncc2)cc1,-27.2,27.2,-13.5,10.7,0.6
COc1ccc(NC(=O)c2ccc3c(c2)C(=O)N(Cc2ccncc2)C3=O)cc1S(N)(=O)=O,-23.9,23.9,8.7,4.9,1.6
CCOC(=O)C1=C(COC(=O)C(C)(C)Oc2ccc(Cl)cc2)NC(=O)NC1C (configuration not stated),-18.7,18.7,13.7,-3.2,0.9
